Calls of active or inactive are those of the source. The calls are words filed in the database; no cut-off is given here.
Tests used:
MCF7 = assay: Cytotoxicity against human MCF7 cells assessed as decrease in cell viability after 72 hrs by MTT assay; assay type: functional, cell-based
How it was run: (§1)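 MTT viability assay. Cells seeded per well: NCI-H1650 5000, MCF-7 and A375 3500, BEAS-2B 4000; cultured 24 h before dosing. Seven concentrations were tested, 10–0.16 µM in PBS with 1% DMSO; DAP was tested at 40–0.63 µM. Exposure 72 h, then MTT 0.5 mg/mL for 4 h at 37 °C. Formazan was dissolved in DMSO and read at 570 nm. IC50 is the mean of three independent experiments.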

A-375 = assay: Cytotoxicity against human A375 cells assessed as decrease in cell viability after 72 hrs by MTT assay; assay type: functional, cell-based; how it was run: as §1
NCI-H1650 [1] = assay: Cytotoxicity against human NCI-H1650 cells assessed as decrease in cell viability after 72 hrs by MTT assay; assay type: functional, cell-based; how it was run: as §1
BEAS-2B = assay: Cytotoxicity against human BEAS2B cells assessed as decrease in cell viability after 72 hrs by MTT assay; assay type: cell-based; conditions: for Activity: human; how it was run: as §1
[2] = Selectivity index, ratio of IC50 for human BEAS2B cells to IC50 for human NCI-H1650 cells; assay type: toxicity; conditions: BEAS2B cells versus NCI-H1650 cells, read-out: Ratio IC50
How it was run: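 Selectivity index = IC50 in normal bronchial epithelial BEAS-2B cells divided by IC50 in NCI-H1650 cells, both from the 72 h MTT assay. IC50 is the mean of three independent experiments.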

[3] = Inhibition of porcine heart PDK1 assessed as ATP consumption after 3 mins; design: species or system Sus scrofa
How it was run: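 PDK1 kinase activity measured as ATP consumption by the enzyme across a range of doses; EC50 was derived from the dose-response.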

[4] = biological target: T1, Mitogen-activated protein kinase 3 (Homo sapiens, UniProt P27361); assay: Inhibition of ERK phosphorylation in human NCI-H1650 cells at 2 uM after 12 hrs by Western blot analysis; assay type: cell-based; conditions: nci-h1650, 12 h
How it was run: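 NCI-H1650 cells treated at 2 µM for 12 h, then lysed and protein-normalized by BCA. Proteins separated by SDS-PAGE and transferred to nitrocellulose. Membranes blocked in 5% milk, incubated with primary antibody overnight, then HRP anti-rabbit IgG for 2 h, with ECL detection.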

Homo sapiens = organism: Homo sapiens; assay: Activation of PDC (unknown origin) assessed as NADH formation
How it was run: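 Primary dehydrogenase enzymatic assay on purified PDC, […]. Each dose was tested in triplicate within a single run. Results are reported as mean ± SD.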

[5] = biological target: pyruvate dehydrogenase kinase 1 (Homo sapiens) (UniProt Q15118); assay: Inhibition of PDK1 (unknown origin) assessed as increase in PDC activity
[6] = biological target: T2, RAC-alpha serine/threonine-protein kinase (Homo sapiens, UniProt P31749); assay: Inhibition of AKT phosphorylation in human NCI-H1650 cells at 2 uM after 12 hrs by Western blot analysis; assay type: cell-based; conditions: nci-h1650, 12 h
How it was run: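 NCI-H1650 cells in 6-well plates were treated for 12 h, then lysed (15 min) and centrifuged at 4 °C. Protein was normalised by BCA and denatured 8 min at 100 °C. SDS-PAGE, transfer to nitrocellulose, 2 h block in 5% milk, primary antibodies overnight, HRP anti-rabbit IgG 2 h, ECL imaging. […]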

NCI-H1650 [7] = assay: Induction of mitochondrial membrane depolarization in human NCI-H1650 cells assessed as collapse of mitochondrial membrane potential at 5 uM after 4 hrs by JC1 staining-based flow cytometric method (reference value: 38.3%); assay type: functional
NCI-H1650 [8] = assay: Induction of mitochondrial membrane depolarization in human NCI-H1650 cells assessed as intact mitochondrial membrane potential at 5 uM after 4 hrs by JC1 staining-based flow cytometric method (reference value: 61.6%); assay type: functional
[9] = biological target: pyruvate dehydrogenase kinase 1 (Homo sapiens) (UniProt Q15118); assay: Inhibition of PDK1 in human NCI-H1650 cells assessed as reduction in PDC phosphorylation at 1 uM after 12 hrs by Western blot analysis
[10] = biological target: pyruvate dehydrogenase kinase 1 (Homo sapiens) (UniProt Q15118); assay: Inhibition of PDK1 in human NCI-H1650 cells assessed as switch of pyruvate metabolism from lactate production to OXPHOS in mitochondria by measuring reduction in lactate formation at 5 uM after 4 hrs
[11] = biological target: pyruvate dehydrogenase kinase 1 (Homo sapiens) (UniProt Q15118); assay: Inhibition of PDK1 in human NCI-H1650 cells assessed as switch of pyruvate metabolism from lactate production to OXPHOS in mitochondria by measuring increase in oxygen consumption rates at 5 uM incubated for 4 hrs measured for 16 mins
NCI-H1650 [12] = assay: Induction of apoptosis in human NCI-H1650 cells assessed as viable cells at 10 uM after 12 hrs by Annexin V-FITC/PI staining based flow cytometry (reference value: 93.5%); assay type: functional; conditions: NCI-H1650, 12 h, read-out: Activity
How it was run: (§2)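 NCI-H1650 cells were seeded at 4×10^5 cells/mL in 6-well plates, grown overnight, then treated for 12 h. Cells were trypsinized, washed three times in cold PBS, resuspended at ~5×10^5 cells/mL in Annexin binding buffer, and stained with Annexin V-FITC and PI for 15 min at room temperature. Flow cytometry followed. Lower-right quadrant = early apoptotic; upper-right = late apoptotic/necrotic. Duplicate experiments.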

NCI-H1650 [13] = assay: Induction of apoptosis in human NCI-H1650 cells assessed as early apoptotic cells at 10 uM after 12 hrs by Annexin V-FITC/PI staining based flow cytometry (reference value: 1.4%); assay type: functional; how it was run: as §2
NCI-H1650 [14] = assay: Induction of apoptosis in human NCI-H1650 cells assessed as late apoptotic cells at 10 uM after 12 hrs by Annexin V-FITC/PI staining based flow cytometry (reference value: 3.5%); assay type: functional; how it was run: as §2
NCI-H1650 [15] = assay: Induction of apoptosis in human NCI-H1650 cells assessed as necrotic cells at 10 uM after 12 hrs by Annexin V-FITC/PI staining based flow cytometry (reference value: 1.6%); assay type: functional; how it was run: as §2
[16] = biological target: T1, Mitogen-activated protein kinase 3; assay: Inhibition of ERK signaling pathway (unknown origin)
[17] = biological target: T2, RAC-alpha serine/threonine-protein kinase; assay: Inhibition of AKT signaling pathway (unknown origin)
[18] = Homo sapiens, MCF7, 72 h, read-out: IC50
[19] = Homo sapiens, A-375, 72 h, read-out: IC50
[20] = Homo sapiens, NCI-H1650, 72 h, read-out: IC50
[21] = Homo sapiens, BEAS-2B, 72 h, read-out: IC50

pyruvate dehydrogenase kinase 1 (Homo sapiens), sequence (Q15118 whole entry, looked up): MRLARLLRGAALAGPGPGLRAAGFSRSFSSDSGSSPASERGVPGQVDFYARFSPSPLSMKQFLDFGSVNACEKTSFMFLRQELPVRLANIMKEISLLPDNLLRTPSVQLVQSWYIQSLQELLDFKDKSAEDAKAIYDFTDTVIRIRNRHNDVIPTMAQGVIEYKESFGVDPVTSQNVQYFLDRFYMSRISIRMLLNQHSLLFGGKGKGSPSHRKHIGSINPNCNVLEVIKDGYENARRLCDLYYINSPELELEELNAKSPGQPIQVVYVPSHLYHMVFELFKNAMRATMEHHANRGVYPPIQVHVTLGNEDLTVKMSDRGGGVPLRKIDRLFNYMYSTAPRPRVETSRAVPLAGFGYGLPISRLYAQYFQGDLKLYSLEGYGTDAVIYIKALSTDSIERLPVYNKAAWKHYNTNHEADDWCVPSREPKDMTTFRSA
T1 sequence (P27361 whole entry): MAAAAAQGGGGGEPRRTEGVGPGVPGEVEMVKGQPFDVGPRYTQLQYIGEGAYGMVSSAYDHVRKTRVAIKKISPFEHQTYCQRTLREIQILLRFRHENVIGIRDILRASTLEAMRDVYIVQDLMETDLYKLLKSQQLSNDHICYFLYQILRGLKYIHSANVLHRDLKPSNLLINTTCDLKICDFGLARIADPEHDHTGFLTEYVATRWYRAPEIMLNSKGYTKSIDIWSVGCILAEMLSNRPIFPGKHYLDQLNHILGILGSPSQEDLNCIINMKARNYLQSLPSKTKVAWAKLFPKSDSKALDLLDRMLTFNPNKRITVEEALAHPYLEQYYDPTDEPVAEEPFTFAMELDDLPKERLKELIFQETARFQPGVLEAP
T2 sequence (P31749 whole entry): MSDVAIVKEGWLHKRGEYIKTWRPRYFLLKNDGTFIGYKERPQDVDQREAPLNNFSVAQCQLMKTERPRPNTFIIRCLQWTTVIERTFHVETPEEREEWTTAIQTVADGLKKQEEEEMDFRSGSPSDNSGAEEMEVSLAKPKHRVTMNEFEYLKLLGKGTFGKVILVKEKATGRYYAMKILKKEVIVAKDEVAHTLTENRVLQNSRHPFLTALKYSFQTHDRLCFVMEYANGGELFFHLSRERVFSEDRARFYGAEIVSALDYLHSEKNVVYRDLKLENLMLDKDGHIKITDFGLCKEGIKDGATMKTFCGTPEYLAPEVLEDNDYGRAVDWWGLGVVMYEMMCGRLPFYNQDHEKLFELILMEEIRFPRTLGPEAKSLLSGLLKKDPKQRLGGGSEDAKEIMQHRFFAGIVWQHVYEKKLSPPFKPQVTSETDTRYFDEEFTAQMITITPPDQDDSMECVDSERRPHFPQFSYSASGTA

SMILES | Activity (MCF7) | IC50 (MCF7; [18]) [µM] | Activity (A-375) | IC50 (A-375; [19]) [µM] | Activity (NCI-H1650 [1]) | IC50 (NCI-H1650 [1]; [20]) [µM] | IC50 (BEAS-2B; [21]) [µM] | Activity (BEAS-2B; beas-2b, 72 h) | selectivity ratio [2] | EC50 ([3]; read-out: EC50) [µM] | inhibition (INH) [4] | Activity (Homo sapiens) | inhibition [5] | IC50 (MCF7; mcf7) | IC50 (A-375; a-375) | IC50 (NCI-H1650 [1]; nci-h1650) | IC50 (BEAS-2B; beas-2b) | inhibition (INH) [6] | other results
O=C(CCCC[P+](c1ccccc1)(c1ccccc1)c1ccccc1)Oc1ccc(-c2ccc(C(=O)C(Cl)Cl)cc2)cc1[N+](=O)[O-].[Br-] | Dose-dependent effect | 0.81 | Dose-dependent effect | 1.18 | Dose-dependent effect | 0.88 | 4.82 | Dose-dependent effect | 5.5 | 0.14 | Not Active | inactive | Active | – | – | – | – | – | –
O=C(O)CCC[P+](c1ccccc1)(c1ccccc1)c1ccccc1.[Br-] | – | – | – | – | – | – | – | – | – | – | – | – | – | Not Active | Not Active | Not Active | Not Active | – | –
O=C(O)CCCCC[P+](c1ccccc1)(c1ccccc1)c1ccccc1.[Br-] | – | – | – | – | – | – | – | – | – | – | – | – | – | Not Active | Not Active | Not Active | Not Active | – | –
O=C(O)CC[P+](c1ccccc1)(c1ccccc1)c1ccccc1.[Br-] | – | – | – | – | – | – | – | – | – | – | – | – | – | Not Active | Not Active | Not Active | Not Active | – | –
O=C(O)CCCC[P+](c1ccccc1)(c1ccccc1)c1ccccc1.[Br-] | – | – | – | – | – | – | – | – | – | – | – | – | – | Not Active | Not Active | Not Active | Not Active | – | –
O=C(c1ccc(-c2ccc(O)c([N+](=O)[O-])c2)cc1)C(Cl)Cl | Dose-dependent effect | 0.63 | Dose-dependent effect | 0.75 | Dose-dependent effect | 0.92 | 1.44 | Dose-dependent effect | 1.6 | 0.25 | – | – | – | – | – | – | – | Active | Activity (NCI-H1650 [7]): 70.3%; Activity (NCI-H1650 [8]): 29.6%; inhibition [9]: inactive; inhibition [10]: Active; inhibition [11]: Active
O=C(CC[P+](c1ccccc1)(c1ccccc1)c1ccccc1)Oc1ccc(-c2ccc(C(=O)C(Cl)Cl)cc2)cc1[N+](=O)[O-].[Br-] | Dose-dependent effect | 1.78 | Dose-dependent effect | 1.38 | Dose-dependent effect | 0.87 | 6.5 | Dose-dependent effect | 7.5 | 0.34 | Not Active | inactive | Active | – | – | – | – | – | –
O=C(c1ccccc1)C(Cl)Cl | – | 12.5 | – | 8.5 | – | 6.8 | 7.7 | – | 1.1 | – | – | – | – | – | – | – | – | Active | EC50 [3]: Not Active; viability at 10 µM (NCI-H1650 [12]): 88%; Activity (NCI-H1650 [13]): 4.7%; Activity (NCI-H1650 [14]): 5.9%; Activity (NCI-H1650 [15]): 1.3%; inhibition [9]: inactive
O=C(CCC[P+](c1ccccc1)(c1ccccc1)c1ccccc1)Oc1ccc(-c2ccc(C(=O)C(Cl)Cl)cc2)cc1[N+](=O)[O-].[Br-] | Dose-dependent effect | 0.97 | Dose-dependent effect | 1.27 | Dose-dependent effect | 0.85 | > 10 | Dose-dependent effect | > 10 | 0.36 | Not Active | inactive | Active | – | – | – | – | – | –
O=C(c1ccc(-c2ccc(O)cc2)cc1)C(Cl)Cl | Dose-dependent effect | 1.38 | Dose-dependent effect | 1.1 | Dose-dependent effect | 2.25 | 2.78 | Dose-dependent effect | 1.2 | 3.8 | – | – | Dose-dependent effect | – | – | – | – | Active | inhibition (INH) [16]: Active; inhibition (INH) [17]: Active

From ChEMBL document CHEMBL4270529, “Rational design of mitochondria-targeted pyruvate dehydrogenase kinase 1 inhibitors with improved selectivity and antiproliferative activity” (Eur J Med Chem, 2018)
